Columns and labels:
[1] = Half life in mouse liver microsomes at 5 uM in presence of UDPGA; type: ADME, Microsome
Method in brief: (§1)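 Human or mouse liver microsomes (1.0 mg protein/ml) were pretreated with 25 µg/ml alamethicin in 50 mM Tris-HCl, pH 7.5, at 4 °C for 30 min to release UGTs. Compound at 5 µM was then incubated with 2 mM UDPGA at 37 °C for 60 min. The reaction was quenched with three volumes of acetonitrile and centrifuged.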

[2] = Half life in mouse liver microsomes at 1 uM in presence of NADPH; type: ADME, Microsome
Method in brief: (§2)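 Compound at 1 µM was incubated at 37 °C for 30 min with human or mouse liver microsomes (0.5 mg protein/ml) in 50 mM phosphate buffer, pH 7.4, with 1 mM NADPH. The reaction was quenched with three volumes of acetonitrile and centrifuged. Remaining compound in the supernatant was quantified by LC/MS.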

PC-3 = assay: Cytotoxicity against PTEN-deficient human PC3 cells assessed as growth inhibition after 96 hrs; type: functional, cell-based; conditions: PC-3, 96 h
Method in brief: (§3)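 KPL-4 breast, HCT116 colon and PC-3 prostate cancer cells were exposed to a range of compound concentrations for 96 h. Growth inhibition was read with Cell Counting Kit-8.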

HCT-116 = assay: Cytotoxicity against human HCT116 cells expressing PI3Kalpha H1047R mutant assessed as growth inhibition after 96 hrs; type: functional, cell-based; conditions: HCT-116, 96 h; method in brief: as §3
[3] = AUC in BALB/c nu mouse at 100 mg/kg, po; type: ADME, organism-based; parameters: dose 100 mg/kg, route oral; conditions: plasma
Method in brief: (§4)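 Female BALB/c-nu mice, n = 2 per group, dosed iv at 10 mg/kg or po at 100 mg/kg. Heparinized blood drawn at 0.08, 0.25, 2, 4, 7 and 24 h after iv dosing, and at 0.50, 2, 4, 7 and 24 h after po dosing. Plasma stored at -80 °C and assayed by LC–MS/MS. Parameters come from non-compartmental analysis and are the mean of two animals.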

[4] = Antitumor activity against human KPL4 cells expressing PI3Kalpha H1047R mutant xenografted in BALB nu/nu mouse assessed as tumor growth inhibition at 80mg/kg, po qd relative to control; type: functional; conditions: read-out: TGI
Method in brief: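 KPL-4 cells were injected orthotopically into the mammary fat pad of female BALB-nu/nu mice. Tumors were measured with a gauge twice weekly, with volume = length × width²/2. Once tumors reached about 200 mm³, mice were randomized (n = 5 per group) and treatment began.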

[5] = Apparent oral clearance in BALB/c nu mouse at 100 mg/kg; type: ADME, organism-based; parameters: dose 100 mg/kg, route oral; conditions: in vivo; method in brief: as §4
[6] = Half life in BALB/c nu mouse at 100 mg/kg, po; type: ADME, organism-based; parameters: dose 100 mg/kg, route oral; conditions: in vivo; method in brief: as §4
[7] = Cmax in BALB/c nu mouse at 100 mg/kg, po; type: ADME, organism-based; parameters: dose 100 mg/kg, route oral; conditions: in vivo; method in brief: as §4
[8] = Half life in BALB/c nu mouse at 10 mg/kg, iv; type: ADME, organism-based; parameters: dose 10 mg/kg, route intravenous; conditions: in vivo; method in brief: as §4
[9] = AUC in BALB/c nu mouse at 10 mg/kg, iv; type: ADME, organism-based; parameters: dose 10 mg/kg, route intravenous; conditions: plasma; method in brief: as §4
[10] = Cytotoxicity against human KPL4 cells expressing PI3Kalpha H1047R mutant assessed as growth inhibition after 96 hrs; type: functional, cell-based; conditions: KPL4, 96 h; method in brief: as §3
[11] = Half life in human liver microsomes at 5 uM in presence of UDPGA; type: ADME, Microsome; method in brief: as §1
[12] = molecular target: Phosphatidylinositol 4,5-bisphosphate 3-kinase catalytic subunit alpha isoform (Homo sapiens, UniProt P42336); assay: Inhibition of PI3Kalpha (unknown origin) using phosphatidylinositol 4,5-bisphosphate as substrate
Method in brief: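 Recombinant PI3Kα (p110α/p85α) activity was measured with the Adapta Universal Kinase Assay using PIP2:PS lipid substrate.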

[13] = Half life in human liver microsomes at 1 uM in presence of NADPH; type: ADME, Microsome; method in brief: as §2

Phosphatidylinositol 4,5-bisphosphate 3-kinase catalytic subunit alpha isoform, sequence (P42336 whole entry, canonical isoform): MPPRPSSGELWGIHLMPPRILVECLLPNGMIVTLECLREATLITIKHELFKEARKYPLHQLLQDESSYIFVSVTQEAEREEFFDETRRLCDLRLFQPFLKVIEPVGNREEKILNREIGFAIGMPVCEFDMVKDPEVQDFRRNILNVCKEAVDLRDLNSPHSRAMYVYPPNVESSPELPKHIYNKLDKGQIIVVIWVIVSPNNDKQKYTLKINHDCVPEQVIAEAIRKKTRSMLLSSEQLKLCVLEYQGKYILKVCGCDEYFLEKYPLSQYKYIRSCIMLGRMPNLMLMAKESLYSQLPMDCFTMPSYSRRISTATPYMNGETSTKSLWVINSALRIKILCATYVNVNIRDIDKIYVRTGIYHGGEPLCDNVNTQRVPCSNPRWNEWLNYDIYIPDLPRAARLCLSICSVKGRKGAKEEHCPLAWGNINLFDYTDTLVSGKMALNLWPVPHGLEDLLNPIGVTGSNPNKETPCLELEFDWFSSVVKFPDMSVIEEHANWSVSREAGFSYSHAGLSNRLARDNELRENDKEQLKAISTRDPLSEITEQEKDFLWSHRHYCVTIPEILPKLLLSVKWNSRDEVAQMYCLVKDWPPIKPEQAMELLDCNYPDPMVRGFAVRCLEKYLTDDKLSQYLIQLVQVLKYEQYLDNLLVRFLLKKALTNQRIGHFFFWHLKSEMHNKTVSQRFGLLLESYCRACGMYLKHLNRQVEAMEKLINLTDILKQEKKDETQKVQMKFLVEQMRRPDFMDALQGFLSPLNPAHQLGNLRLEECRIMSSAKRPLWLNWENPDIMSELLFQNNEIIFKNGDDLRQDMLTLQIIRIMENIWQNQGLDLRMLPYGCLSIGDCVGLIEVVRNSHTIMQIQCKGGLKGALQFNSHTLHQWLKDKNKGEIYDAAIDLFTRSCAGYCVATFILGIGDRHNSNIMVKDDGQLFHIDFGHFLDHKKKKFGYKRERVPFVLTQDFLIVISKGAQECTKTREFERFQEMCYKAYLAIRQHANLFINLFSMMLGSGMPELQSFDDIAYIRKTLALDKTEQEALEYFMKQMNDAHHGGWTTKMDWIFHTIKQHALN

IC50 [12] [nM] | SMILES | also measured
– | Oc1cccc(-c2nc(N3CCOCC3)nc3c2CCN3c2ccncc2)c1 | half-life at 5 µM [1]: 0.102 h; half-life at 1 µM [2]: 0.333 h; IC50 (PC-3): 140 nM; IC50 (HCT-116): 720 nM
– | Nc1ncc(-c2nc(N3CCOCC3)nc3c2CCN3c2cccnc2)cn1 | half-life at 5 µM [1]: > 1 h; AUC [3]: 19400 ng·h/mL; inhibition in vivo at 80 mg/kg [4]: 166%; CL/F [5]: 86.1 mL/min/kg; half-life [6]: 6.58 h; Cmax [7]: 4190 ng/mL; half-life [8]: 10.3 h; half-life at 1 µM [2]: 1.05 h; AUC [9]: 4690 ng·h/mL; IC50 [10]: 15 nM; IC50 (PC-3): 420 nM; IC50 (HCT-116): 170 nM; half-life at 5 µM [11]: > 1 h
19000 | NC(=O)c1cccc(-c2nc(N3CCOCC3)nc3c2CCN3c2ccncc2)c1 | –
2400 | CNC(=O)c1cccc(-c2nc(N3CCOCC3)nc3c2CCN3c2ccncc2)c1 | –
> 50000 | CNS(=O)(=O)c1cccc(-c2nc(N3CCOCC3)nc3c2CCN3c2ccncc2)c1 | –
> 50000 | c1cc(N2CCc3c(-c4ccc5cn[nH]c5c4)nc(N4CCOCC4)nc32)ccn1 | –
> 50000 | c1cc(N2CCc3c(-c4ccc5[nH]ncc5c4)nc(N4CCOCC4)nc32)ccn1 | –
> 50000 | Nc1n[nH]c2cc(-c3nc(N4CCOCC4)nc4c3CCN4c3ccncc3)ccc12 | –
> 50000 | c1cc(-c2nc(N3CCOCC3)nc3c2CCN3c2ccncc2)c2cn[nH]c2c1 | –
> 50000 | c1cc(-c2nc(N3CCOCC3)nc3c2CCN3c2ccncc2)c2[nH]ncc2c1 | –
22600 | c1cc(-c2nc(N3CCOCC3)nc3c2CCN3c2ccncc2)ccn1 | –
1700 | c1cncc(-c2nc(N3CCOCC3)nc3c2CCN3c2ccncc2)c1 | –
440 | c1cc(N2CCc3c(-c4cncnc4)nc(N4CCOCC4)nc32)ccn1 | –
26 | Nc1ncc(-c2nc(N3CCOCC3)nc3c2CCN3c2ccncc2)cn1 | half-life at 5 µM [1]: > 1 h; half-life at 1 µM [13]: 2.12 h; half-life at 1 µM [2]: 0.45 h; IC50 [10]: 29 nM; IC50 (PC-3): 120 nM; IC50 (HCT-116): 91 nM; half-life at 5 µM [11]: > 1 h
> 50000 | Oc1cccc(-c2nc(N3CCOCC3)nc3c2CCN3c2ccccn2)c1 | –
1220 | Oc1cccc(-c2nc(N3CCOCC3)nc3c2CCN3c2ccccc2)c1 | –
170 | Cc1cc(N2CCc3c(-c4cccc(O)c4)nc(N4CCOCC4)nc32)ccn1 | –
200 | Oc1cccc(-c2nc(N3CCOCC3)nc3c2CCN3c2ccnc(O)c2)c1 | –
> 50000 | Oc1cccc(-c2nc(N3CCOCC3)nc3c2CCN3c2ccc3ncccc3c2)c1 | –
49 | Oc1cccc(-c2nc(N3CCOCC3)nc3c2CCN3c2nccs2)c1 | –
230 | Cn1ccc(N2CCc3c(-c4cccc(O)c4)nc(N4CCOCC4)nc32)n1 | –
410 | COc1cccc(-c2nc(N3CCOCC3)nc3c2CCN3c2ccncc2)c1 | –
> 50000 | Cc1ccc(-c2nc(N3CCOCC3)nc3c2CCN3c2ccncc2)cc1O | –
> 50000 | Cc1c(O)cccc1-c1nc(N2CCOCC2)nc2c1CCN2c1ccncc1 | –
3700 | Nc1cccc(-c2nc(N3CCOCC3)nc3c2CCN3c2ccncc2)c1 | –
> 50000 | O=C(O)c1cccc(-c2nc(N3CCOCC3)nc3c2CCN3c2ccncc2)c1 | –
